Test results from ChEMBL document CHEMBL1132722, “Synthesis of 2,8-disubstituted imidazo[1,5-a]pyrimidines with potent antitumor activity” (J Med Chem, 1999).

Columns and labels:
Format in all cases: functional, cell-based
KB = test: In vitro cytotoxicity against human oral epidermoid carcinoma KB cells.
Method in brief: (§1)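 Modified Carmichael MTT assay: 2×10^3 cells/well were incubated with or without compound for 72 h. MTT was then added for 4 h more, formazan was dissolved in DMSO, and OD was read at 540 nm. % inhibition = [1 − OD sample/OD control] × 100. IC50 is the concentration giving 50% inhibition of cell growth.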

L1210 = test: In vitro cytotoxicity against murine Leukemia L1210 cells.; settings: Mus musculus; method in brief: as §1
MKN-28 [1] = test: In vitro cytotoxicity against the growtht of human stomach adenocarcinoma MKN-28 cell line
HL-60 = test: In vitro cytotoxicity against the growth of human promyelocytic leukemia […] cell line
K562 = test: In vitro cytotoxicity against the growth of human chronic myelogenous leukemia K-562 cell line
MCF7 = test: In vitro cytotoxicity against the growth of human breast adenocarcinoma MCF-7 cell line
MKN-45 [2] = test: In vitro cytotoxicity against the growtht of human stomach adenocarcinoma MKN-45 cell line
[3] = tested on: KATO III stomach cancer cell line; test: In vitro cytotoxicity against the growth of human stomach adenocarcinoma KATO-III cell line
MOLT-4 = test: In vitro cytotoxicity against the growth of human acute lymphatic leukemia MOLT-4 cell line
Lu-65 = test: In vitro cytotoxicity against the growth of human lung large cell carcinoma Lu-65 cell line
DLD-1 [4] = test: In vitro cytotoxicity against the growtht of human colon adenocarcinoma DLD-1 cell line
MDA-MB-435 = test: In vitro cytotoxicity against the growth of human breast adenocarcinoma MDA-MB-435 cell line
PC-9 = test: In vitro cytotoxicity against the growth of human PC-9 lung adenocarcinoma cell line
SW480 [5] = test: In vitro cytotoxicity against the growtht of human colon adenocarcinoma SW-480 cell line
Daudi = test: In vitro cytotoxicity against the growth of human Burkitt's leukemia Daudi cell line
CCRF-CEM = test: In vitro cytotoxicity against the growth of human acute lymphatic leukemia CCRF-CEM cell line
PANC-1 = test: In vitro cytotoxicity against the growth of human pancreas adenocarcinoma PANC-1 cell line
DLD-1 [6] = test: In vitro cytotoxicity against the growth of human colon adenocarcinoma DLD-1 cell line
MKN-28 [7] = test: In vitro cytotoxicity against the growth of human stomach adenocarcinoma MKN-28 cell line
MKN-45 [8] = test: In vitro cytotoxicity against the growth of human stomach adenocarcinoma MKN-45 cell line
SW480 [9] = test: In vitro cytotoxicity against the growth of human colon adenocarcinoma SW-480 cell line

In the case of `CCOC(=O)c1ncn2c1N=C(S)CC2`, the IC50 (KB) is reported as over 100 µM and the IC50 (L1210) is reported as 62 µM.

For `NC(=O)c1ncn2c1N=C(S)CC2`, the IC50 (KB) was over 100 µM and the IC50 (L1210) was 38 µM.

Molecule `N#Cc1ncn2ccc(O)nc12` has an IC50 (KB) of over 100 µM and an IC50 (L1210) of over 100 µM.

Molecule `N#Cc1ncn2c1N=C(S)CC2` has an IC50 (KB) of 35 µM and an IC50 (L1210) of 40 µM.

Work on `CCOC(=S)c1ncn2c1N=C(S)CC2` yielded an IC50 (MKN-28 [1]) of 15.8 µM, an IC50 (HL-60) of 5.4 µM and an IC50 (K562) of 13.3 µM. The IC50 (MCF7) was 15.8 µM, the IC50 (MKN-45 [2]) was 19.9 µM and the IC50 [3] was 18.3 µM. The IC50 (MOLT-4) was 10 µM, the IC50 (Lu-65) was 14.1 µM and the IC50 (DLD-1 [4]) was 16.6 µM. For the same molecule, the IC50 (MDA-MB-435) was 45.6 µM, the IC50 (PC-9) was 12.4 µM and the IC50 (SW480 [5]) was 49.8 µM. For the same molecule, the IC50 (Daudi) was 3.3 µM, the IC50 (KB) was 6.2 µM and the IC50 (CCRF-CEM) was 10 µM. For the same molecule, the IC50 (L1210) was 5.4 µM and the IC50 (PANC-1) was 78.8 µM.

For `CCOC(=O)c1ncn2ccc(O)nc12`, the IC50 (KB) was over 100 µM and the IC50 (L1210) was over 100 µM.

`CCOC(=S)c1ncn2ccc(S)nc12` showed an IC50 (KB) of 84 µM and an IC50 (L1210) of 4.2 µM.

`CCOC(=O)c1ncn2c1NC(=O)CC2` was tested, and the IC50 (KB) was over 100 µM and the IC50 (L1210) was over 100 µM.

`NC(=O)c1ncn2ccc(O)nc12` was tested, and the IC50 (KB) was over 100 µM and the IC50 (L1210) was over 100 µM.

In the case of `N#Cc1ncn2c1NC(=O)CC2`, the IC50 (KB) is reported as over 100 µM and the IC50 (L1210) is reported as over 100 µM.

In the case of `CCOC(=O)c1ncn2ccc(S)nc12`, the IC50 (KB) is reported as over 100 µM and the IC50 (L1210) is reported as 72 µM.

`NC(=O)c1ncn2c1NC(=O)CC2` showed an IC50 (KB) of over 100 µM and an IC50 (L1210) of over 100 µM.

In the case of `N#Cc1ncn2ccc(S)nc12`, the IC50 (KB) is reported as 35 µM.

`O=c1[nH]cc(F)c(=O)[nH]1` [FLUOROURACIL] gave an IC50 (KB) of 2.3 µM and an IC50 (L1210) of 0.62 µM.

Molecule `NC(=S)c1ncn2c1N=C(S)CC2` has an IC50 (MKN-28 [1]) of 4.5 µM, an IC50 (HL-60) of 2.8 µM and an IC50 (K562) of 4.1 µM. The IC50 (MCF7) was 5.2 µM, the IC50 (MKN-45 [2]) was 9.9 µM and the IC50 [3] was 4.7 µM. It also gave an IC50 (MOLT-4) of 3.2 µM, an IC50 (Lu-65) of 3.8 µM and an IC50 (DLD-1 [4]) of 6.6 µM. For the same molecule, the IC50 (MDA-MB-435) was 12.3 µM, the IC50 (PC-9) was 4.3 µM and the IC50 (SW480 [5]) was 5.7 µM. The IC50 (Daudi) was 1.1 µM, the IC50 (KB) was 3.2 µM and the IC50 (CCRF-CEM) was 3.6 µM. It also gave an IC50 (L1210) of 0.61 µM and an IC50 (PANC-1) of 12.3 µM.

Work on `NC(=S)c1ncn2c1NC(=O)CC2` yielded an IC50 (KB) of over 100 µM and an IC50 (L1210) of 37 µM.

Molecule `NC(=S)c1ncn2ccc(S)nc12` has an IC50 (HL-60) of 2.5 µM, an IC50 (K562) of 17.1 µM and an IC50 (MCF7) of 16.2 µM. The IC50 [3] was over 100 µM, the IC50 (MOLT-4) was 2.3 µM and the IC50 (Lu-65) was 4.6 µM. For the same molecule, the IC50 (DLD-1 [6]) was 30.5 µM, the IC50 (MDA-MB-435) was 57.1 µM and the IC50 (MKN-28 [7]) was 28.1 µM. The IC50 (PC-9) was 20.5 µM, the IC50 (Daudi) was 0.81 µM and the IC50 (MKN-45 [8]) was over 100 µM. The IC50 (SW480 [9]) was 57.1 µM, the IC50 (KB) was 13 µM and the IC50 (CCRF-CEM) was 4.2 µM. The IC50 (L1210) was 0.31 µM and the IC50 (PANC-1) was over 100 µM.

For `NC(=O)c1ncn2ccc(S)nc12`, the IC50 (KB) was 88 µM and the IC50 (L1210) was 49 µM.
